The structures appear in SMILES notation. ≈ marks a conversion by molar mass, not a printed value. Calls of active or inactive are those of the source. The calls are words filed in the database; no cut-off is given here.

The subject of test [1] is Pseudomonas aeruginosa. The test is described as follows: Antibacterial activity against Pseudomonas aeruginosa ATCC 13525. The class given is functional, organism-based. The essentials: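 Broth microdilution in MH medium with an inoculum of about 10⁵ cfu/mL. Compounds were serially diluted from a DMSO stock and incubated 24 h at 37 °C. MIC was read visually, then confirmed colorimetrically: MTT (2 mg/mL in PBS, pH 7.4) was added for 4–5 h at room temperature, the dye was extracted with isopropanol/5% 1 mol/L HCl for 12 h, and OD was read at 550 nm.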

The subject of test [2] is Bacillus subtilis. The test is described as follows: microbe, parasite or virus in culture. The test is classed as functional. Conditions: ATCC 6633.
Test [3] has as its system Staphylococcus aureus. The test is described as follows: Antibacterial activity against Staphylococcus aureus ATCC 6538. The test is classed as functional.
Test [4] is described as follows: Inhibition of Escherichia coli DNA gyrase supercoiling activity.
Test [5] deals with Pseudomonas fluorescens. The test is described as follows: Antibacterial activity against Pseudomonas fluorescens ATCC 13525. The class given is functional.
The test system of test [6] is Escherichia coli. The test is described as follows: Antibacterial activity against Escherichia coli ATCC 35218. The test is classed as functional.

Turning to `CC1=NN(/C(C)=N\OC(=O)c2cccnc2)C(c2ccc(OCc3ccc(F)cc3)cc2)C1` (stereo not given), in test [1], the outcome was Active. The MIC in test [2] is 6.25 µg/mL (≈ 14 µM); in test [3], 6.25 µg/mL (≈ 14 µM); in test [5], 12.5 µg/mL (≈ 28 µM); in test [6], 6.25 µg/mL (≈ 14 µM). For the same compound, the IC50 (commonly the concentration that gives 50% inhibition) in test [4] stood at 4 µg/mL (≈ 8.96 µM).
`CCC(=O)O/N=C(/C)N1N=C(C)CC1c1ccccc1OCc1ccc(F)cc1` (stereo not given): the outcome in test [1] was Active. Also, the MIC in test [2], in test [3], in test [5] and in test [6] was 50 µg/mL (≈ 126 µM) in each case. Moreover, in test [4], the IC50 is > 125 µg/mL.
On to `C/C(=N/OC(=O)c1ccco1)N1N=C(c2ccc(Cl)cc2Cl)CC1c1ccc(C(F)(F)F)cc1` (stereo not given), for which, in test [1], the result was Active. Also, the MIC in test [2] amounted to 1.56 µg/mL (≈ 3.06 µM); in test [3] it was 3.12 µg/mL (≈ 6.12 µM); in test [5] it was 1.56 µg/mL (≈ 3.06 µM); in test [6], 3.12 µg/mL (≈ 6.12 µM). In test [4], this compound gave an IC50 of 8 µg/mL (≈ 15.7 µM).
With `C/C(=N/OC(=O)c1ccco1)N1N=C(c2ccc(Cl)cc2Cl)CC1c1ccccc1F` (stereo not given), the result in test [1] was Active. Also, the MIC was 3.12 µg/mL (≈ 6.79 µM) in test [2], 1.56 µg/mL (≈ 3.39 µM) in test [3], 6.25 µg/mL (≈ 13.6 µM) in test [5] and 1.56 µg/mL (≈ 3.39 µM) in test [6]. In test [4], the IC50 was 1 µg/mL (≈ 2.17 µM).
As to `COC1CC(c2ccccc2)=NN1/C(C)=N\OC(=O)c1ccco1` (stereo not given), the MIC in test [2] stood at 0.78 µg/mL (≈ 2.38 µM); in test [3] it was 3.12 µg/mL (≈ 9.55 µM); in test [5] it was 1.56 µg/mL (≈ 4.77 µM); in test [6], 3.12 µg/mL (≈ 9.55 µM). In test [4], the IC50 was 0.25 µg/mL (≈ 0.764 µM).
Regarding `C=CC(=O)O/N=C(/C)N1N=C(c2ccc(Cl)cc2Cl)CC1c1ccccc1F` (stereo not given), the outcome in test [1] was Active. Also, the MIC in test [2] was determined as 3.12 µg/mL (≈ 7.44 µM); in test [3], 3.12 µg/mL (≈ 7.44 µM); in test [5] it was 12.5 µg/mL (≈ 29.7 µM); in test [6] it was 3.12 µg/mL (≈ 7.44 µM). Besides, the IC50 in test [4] stood at 100 µg/mL (≈ 238 µM).
